Results published in ChEMBL document CHEMBL4373706, “Discovery of Inhibitors of Aurora/PLK Targets as Anticancer Agents” (J Med Chem, 2019).
Active and inactive are the calls of the source. No cut-off for these calls is given here.

Legend:
A549 = assay: Antiproliferative activity against human A549 cells measured after 48 hrs by MTT assay; type: functional, cell-based
Procedure, shortened: (§1)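 Cells were exposed to a range of compound concentrations for 48 h. MTT reagent was then added and absorbance read at 490 nm. Viability was normalized to vehicle control set as 100%, from n = 3 independent experiments, and IC50 was taken from the dose–response curves.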

Calu-6 = assay: Antiproliferative activity against human Calu6 cells measured after 48 hrs by MTT assay; type: functional, cell-based; procedure, shortened: as §1
MCF7 = assay: Antiproliferative activity against human MCF7 cells measured after 48 hrs by MTT assay; type: functional, cell-based; procedure, shortened: as §1
HCT-116 [1] = assay: Antiproliferative activity against human HCT116 cells measured after 48 hrs by MTT assay; type: functional, cell-based; procedure, shortened: as §1
HCT-116 [2] = assay: Antitumor activity against human HCT116 cells xenografted in BALB/c mouse assessed as survival rate at 10 mg/kg, iv administered every 3 days for 60 days relative to control; type: functional; conditions: HCT-116, iv
HCT-116 [3] = assay: Induction of apoptosis in human HCT116 cells assessed as increase in apoptotic index at 1 to 10 uM measured after 48 hrs by Annexin V-FITC/propidium iodide staining-based flow cytometry; type: functional, cell-based
HCT-116 [4] = assay: Inhibition of colony formation in human HCT116 cells at 10 uM incubated for 48 hrs followed by supplemented with fresh medium every 3 days for 2 weeks by crystal violet staining-based assay; type: functional, cell-based
HCT-116 [5] = assay: Antiproliferative activity against human HCT116 cells measured after 96 hrs by Brdu incorporation-based ELISA; type: functional, cell-based; conditions: HCT-116, 96 h

| Compound | Activity (A549) | Activity (Calu-6) | Activity (MCF7) | Activity (HCT-116 [1]) | survival at 10 mg/kg (HCT-116 [2]) [%] | Activity (HCT-116 [3]) | inhibition (HCT-116 [4]) | IC50 (HCT-116 [5]) [µM] |
| --- | --- | --- | --- | --- | --- | --- | --- | --- |
| COc1ccc(C(=O)Nc2ccc3cc(C(=O)NC4CC4)ccc3c2)cc1 | Active | Active | Active | Active |  |  |  |  |
| O=c1[nH]cc(F)c(=O)[nH]1 [FLUOROURACIL] |  |  |  |  | 30 |  |  |  |
| COc1cc(Nc2ncc3c(n2)-c2ccc(Cl)cc2C(c2c(F)cccc2OC)=NC3)ccc1C(=O)O [ALISERTIB] |  |  |  |  |  | Active | inactive | 32 |
| CC[C@@H]1C(=O)N(C)c2cnc(Nc3ccc(C(=O)NC4CCN(C)CC4)cc3OC)nc2N1C1CCCC1 |  |  |  |  |  | Active | inactive |  |
| O=C(Nc1ccc2cc(C(=O)NC3CCCCC3)ccc2c1)c1ccc(F)cc1 | Active | Active | Active | Active |  |  |  |  |
